Data as given in ChEMBL document CHEMBL1140872, “Discovery of a potent and selective inhibitor for human carbonyl reductase 1 from propionate scanning applied to the macrolide zearalenone” (Bioorg Med Chem, 2009).

Biological target: T1, Carbonyl reductase [NADPH] 1 (Homo sapiens, UniProt P16152)
T1 sequence (P16152 whole entry): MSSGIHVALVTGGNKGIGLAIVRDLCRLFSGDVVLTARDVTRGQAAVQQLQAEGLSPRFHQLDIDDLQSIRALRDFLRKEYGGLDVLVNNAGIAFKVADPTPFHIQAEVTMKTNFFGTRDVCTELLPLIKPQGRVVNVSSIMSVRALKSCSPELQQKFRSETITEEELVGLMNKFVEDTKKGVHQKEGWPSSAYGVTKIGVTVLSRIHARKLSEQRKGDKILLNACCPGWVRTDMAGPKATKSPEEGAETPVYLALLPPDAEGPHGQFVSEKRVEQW
Test: Binding affinity to human recombinant carbonyl reductase 1 expressed in Escherichia coli assessed as NADPH oxidation using isatin as substrate
Summary of the method: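 Purified recombinant CBR1 (200 nM) and NADPH were added to compound in 50 mM sodium phosphate, pH 6.8, 1 mM MgCl2. NADPH oxidation was followed as the fluorescence decrease at 460 nm (excitation 355 nm). Rates came from linear regression after normalising to the fluorescence rise at injection. Compounds were titrated at two isatin levels, with no-protein background subtracted. Sigmoidal fit gave IC50, then Ki from the isatin concentration.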

SMILES	IC50 [µM]	Ki [µM]
C[C@H]1CCCC(=O)[C@@H](C)CC/C=C/c2cc(O)cc(O)c2C(=O)O1	0.21	0.04
C[C@@H]1C[C@H]2O[C@@H]2/C=C\C=C\C(=O)Cc2c(Cl)c(O)cc(O)c2C(=O)O1 [RADICICOL]	3.27	0.52
